# Reference: PMC5900965 (Clinical Pharmacology in Drug Development, 2017)
# Several values for one entry are separate records, joined by “and”; a condition that tells them apart may be missing. Equal entries are not always repeated.
# Tests used:
# [1] = 10 and 25 mg; patients with RA; week 8; cited from earlier work
# [2] = cited from earlier work
# [3] = Phase 1 study safety and tolerability; format: in vivo, human
# CYP3A [4] = target: T1, CYP3A (Homo sapiens, UniProt P08684); assay: clinical; details: in vivo; for Tmax: Tmax of midazolam, median (range)
# T1 sequence (P08684 2-503): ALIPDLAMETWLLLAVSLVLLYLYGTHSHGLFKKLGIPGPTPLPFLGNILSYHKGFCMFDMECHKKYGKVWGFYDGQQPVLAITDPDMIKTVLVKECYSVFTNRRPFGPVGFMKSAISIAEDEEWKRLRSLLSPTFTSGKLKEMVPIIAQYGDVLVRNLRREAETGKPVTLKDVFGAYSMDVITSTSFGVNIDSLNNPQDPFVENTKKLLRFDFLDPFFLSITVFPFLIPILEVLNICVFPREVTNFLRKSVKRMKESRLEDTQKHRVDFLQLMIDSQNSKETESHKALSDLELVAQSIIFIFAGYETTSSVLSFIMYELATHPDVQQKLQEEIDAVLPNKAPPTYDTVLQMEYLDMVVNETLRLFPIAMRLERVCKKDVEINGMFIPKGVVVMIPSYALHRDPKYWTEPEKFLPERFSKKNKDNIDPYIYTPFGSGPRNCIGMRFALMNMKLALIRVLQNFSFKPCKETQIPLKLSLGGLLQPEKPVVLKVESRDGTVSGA
# CYP2C8 = target: T2, CYP2C8 (Homo sapiens, UniProt P10632); assay: Reversible inhibition of CYP2C8 in pooled human liver microsomes; format: in vitro ADME
# T2 sequence (P10632 1-490): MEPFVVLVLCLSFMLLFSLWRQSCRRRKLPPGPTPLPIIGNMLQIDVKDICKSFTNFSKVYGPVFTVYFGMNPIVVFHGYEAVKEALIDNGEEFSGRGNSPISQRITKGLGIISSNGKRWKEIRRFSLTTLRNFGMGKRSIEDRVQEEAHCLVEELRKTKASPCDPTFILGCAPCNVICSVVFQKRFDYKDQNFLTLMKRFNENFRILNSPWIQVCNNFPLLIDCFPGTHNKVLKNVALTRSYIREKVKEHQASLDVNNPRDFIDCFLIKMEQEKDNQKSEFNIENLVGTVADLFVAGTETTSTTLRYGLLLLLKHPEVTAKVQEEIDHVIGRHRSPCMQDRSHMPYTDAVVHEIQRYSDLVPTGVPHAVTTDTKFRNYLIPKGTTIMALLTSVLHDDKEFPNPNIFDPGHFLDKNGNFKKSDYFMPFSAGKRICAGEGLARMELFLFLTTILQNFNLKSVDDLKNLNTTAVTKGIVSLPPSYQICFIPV
# CYP3A4 = assay: Induction of CYP3A4 enzyme activity in cryopreserved human hepatocytes; format: in vitro ADME; details: 72 hours, positive defined as ≥2‐fold
# In short: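 Cryopreserved human hepatocytes from several lots, in collagen-coated wells, were exposed for 72 h to test compound (0.5–100 or 0.5–60 μM), vehicle, or rifampin (25 or 10 μM). After washing, testosterone (250 μM) or midazolam (30 μM) was added. 6β-Hydroxytestosterone was measured by HPLC-UV and 1′-hydroxymidazolam by LC-MS/MS. A ≥2-fold rise counted as positive. EC50 and Emax were fitted to the concentration–fold-induction curves.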
# CYP3A4 mRNA = assay: Induction of CYP3A mRNA in cryopreserved human hepatocytes; format: in vitro ADME; details: for Estimated Emax (Fold Induction): highest fold induction observed
# CYP2C9 = CYP2C9 (Homo sapiens, UniProt P11712); assay: Reversible inhibition of CYP2C9 in pooled human liver microsomes; format: in vitro ADME
# CYP2C9, sequence (P11712 whole entry): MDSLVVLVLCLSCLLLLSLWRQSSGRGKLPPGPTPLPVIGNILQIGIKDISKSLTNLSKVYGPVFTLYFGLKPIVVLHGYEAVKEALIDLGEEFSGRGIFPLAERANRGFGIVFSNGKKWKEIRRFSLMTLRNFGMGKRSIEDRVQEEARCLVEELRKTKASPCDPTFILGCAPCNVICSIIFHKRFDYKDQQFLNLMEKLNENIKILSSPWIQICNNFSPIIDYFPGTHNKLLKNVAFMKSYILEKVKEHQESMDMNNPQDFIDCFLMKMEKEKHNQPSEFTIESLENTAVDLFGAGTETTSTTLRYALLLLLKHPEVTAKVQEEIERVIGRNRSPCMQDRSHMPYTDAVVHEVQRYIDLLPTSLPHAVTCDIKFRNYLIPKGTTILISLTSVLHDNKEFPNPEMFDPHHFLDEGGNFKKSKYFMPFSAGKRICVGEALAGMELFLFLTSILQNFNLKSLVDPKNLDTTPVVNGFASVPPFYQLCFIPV
# CYP2D6 [5] = target: T3, CYP2D6 (Homo sapiens, UniProt P10635); assay: Time-dependent inhibition of CYP2D6 in pooled human liver microsomes; format: in vitro ADME
# T3 sequence (P10635 whole entry): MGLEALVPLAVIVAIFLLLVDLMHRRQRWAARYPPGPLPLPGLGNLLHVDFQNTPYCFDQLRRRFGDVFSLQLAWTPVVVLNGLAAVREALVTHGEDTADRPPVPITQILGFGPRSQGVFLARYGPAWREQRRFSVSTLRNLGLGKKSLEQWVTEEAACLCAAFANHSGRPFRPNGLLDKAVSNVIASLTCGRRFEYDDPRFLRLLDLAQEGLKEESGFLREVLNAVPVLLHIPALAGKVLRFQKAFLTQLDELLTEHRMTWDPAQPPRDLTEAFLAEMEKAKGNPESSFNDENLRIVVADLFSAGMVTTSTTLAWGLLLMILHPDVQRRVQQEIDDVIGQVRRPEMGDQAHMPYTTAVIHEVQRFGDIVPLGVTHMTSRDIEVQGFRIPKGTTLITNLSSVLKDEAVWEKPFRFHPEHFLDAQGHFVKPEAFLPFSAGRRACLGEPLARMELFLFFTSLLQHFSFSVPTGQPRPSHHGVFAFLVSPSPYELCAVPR
# CYP3A4/5 = assay: Time-dependent inhibition of CYP3A in pooled human liver microsomes; format: in vitro ADME
# [6] = at 0.76 mg/mL microsomal protein; ref data on file; cited from earlier work
# CYP2D6 [7] = target: T3, CYP2D6; assay: Reversible inhibition of CYP2D6 in pooled human liver microsomes; format: in vitro ADME
# CYP2C19 = CYP2C19 (Homo sapiens, UniProt P33261); assay: Reversible inhibition of CYP2C19 in pooled human liver microsomes; format: in vitro ADME
# CYP2C19, sequence (P33261 whole entry): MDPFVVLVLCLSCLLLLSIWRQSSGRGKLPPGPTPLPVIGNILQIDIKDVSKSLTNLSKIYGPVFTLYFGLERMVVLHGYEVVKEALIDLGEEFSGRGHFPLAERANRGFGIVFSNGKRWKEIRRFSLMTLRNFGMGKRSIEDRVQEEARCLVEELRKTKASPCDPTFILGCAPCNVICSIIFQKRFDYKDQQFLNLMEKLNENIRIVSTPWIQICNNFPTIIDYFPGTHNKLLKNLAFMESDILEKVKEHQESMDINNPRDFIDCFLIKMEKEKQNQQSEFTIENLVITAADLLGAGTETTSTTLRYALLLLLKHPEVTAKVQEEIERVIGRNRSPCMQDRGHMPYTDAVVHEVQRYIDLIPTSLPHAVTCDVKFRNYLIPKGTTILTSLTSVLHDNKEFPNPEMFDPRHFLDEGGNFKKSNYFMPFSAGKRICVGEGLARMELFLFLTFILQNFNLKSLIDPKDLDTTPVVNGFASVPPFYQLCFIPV
# CYP1A2 [8] = target: T4, CYP1A2 (Homo sapiens, UniProt P05177); assay: biochemical; format: in vitro ADME
# T4 sequence (P05177 1-516): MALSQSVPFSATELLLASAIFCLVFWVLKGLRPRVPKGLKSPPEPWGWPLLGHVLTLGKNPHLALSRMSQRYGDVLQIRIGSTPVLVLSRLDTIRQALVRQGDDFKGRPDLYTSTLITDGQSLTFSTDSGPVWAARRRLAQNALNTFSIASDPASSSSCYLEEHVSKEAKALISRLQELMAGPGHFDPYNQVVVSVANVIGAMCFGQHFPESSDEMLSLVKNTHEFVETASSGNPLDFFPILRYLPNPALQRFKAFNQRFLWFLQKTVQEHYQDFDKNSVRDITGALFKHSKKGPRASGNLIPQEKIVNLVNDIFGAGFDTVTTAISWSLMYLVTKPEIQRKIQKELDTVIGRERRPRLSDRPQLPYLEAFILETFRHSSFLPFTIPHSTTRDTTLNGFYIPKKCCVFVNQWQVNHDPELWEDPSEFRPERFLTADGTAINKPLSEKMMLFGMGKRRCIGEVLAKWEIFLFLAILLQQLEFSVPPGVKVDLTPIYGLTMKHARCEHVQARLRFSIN
# [9] = Clinical plasma exposure after oral PF-04171327; format: in vivo, human; details: 25‐mg steady‐state administration of PF‐04171327
# CYP3A [10] = target: T1, CYP3A; assay: Reversible inhibition of CYP3A in pooled human liver microsomes; format: in vitro ADME
# [11] = test system: CYP2C8, CYP2C9, CYP2D6 and CYP3A (range over these CYPs); assay: Reversible CYP inhibition panel in human liver microsomes; format: in vitro ADME; details: pooled human liver microsomes
# CYP2B6 = target: T5, CYP2B6 (Homo sapiens, UniProt P20813); assay: Reversible inhibition of CYP2B6 in pooled human liver microsomes; format: in vitro ADME
# T5 sequence (P20813 1-491): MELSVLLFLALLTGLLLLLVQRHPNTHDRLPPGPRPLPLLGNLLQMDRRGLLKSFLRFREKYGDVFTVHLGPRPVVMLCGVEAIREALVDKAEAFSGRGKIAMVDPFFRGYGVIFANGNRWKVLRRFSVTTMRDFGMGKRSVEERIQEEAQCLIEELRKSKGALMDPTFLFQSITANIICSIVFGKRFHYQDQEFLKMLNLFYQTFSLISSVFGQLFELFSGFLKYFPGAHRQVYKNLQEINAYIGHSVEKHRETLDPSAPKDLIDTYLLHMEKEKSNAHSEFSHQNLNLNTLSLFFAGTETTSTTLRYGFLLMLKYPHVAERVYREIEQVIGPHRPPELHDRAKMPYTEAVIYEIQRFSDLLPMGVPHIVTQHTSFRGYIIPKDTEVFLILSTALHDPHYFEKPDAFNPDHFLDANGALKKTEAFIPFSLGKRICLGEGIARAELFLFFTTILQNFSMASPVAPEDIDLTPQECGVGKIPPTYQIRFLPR
# CYP1A2 [12] = format: in vitro ADME; details: human hepatocytes, 72 hours; data not shown
compound,measurement,setting,value
"Cc1ncccc1NC(=O)c1ccc2c(c1)CC[C@@H]1C[C@@](OP(=O)(O)O)(C(F)(F)F)CC[C@@]21Cc1ccccc1 [PF‐04171327, fosdagrocorat]",Efficacy in improving signs and symptoms of RA,[1],superior efficacy relative to placebo and comparable efficacy relative to prednisone
same,Detection in systemic circulation,"[2]; single or multiple ascending‐dose phase 1 studies, lower limit of quantification 0.5 ng/mL, ref Pfizer, unpublished data",not detected
same,SAEs or deaths,[3]; coadministration of PF‐04171327 and midazolam,No SAEs or deaths were reported
"Cc1ncc2n1-c1ccc(Cl)cc1C(c1ccccc1F)=NC2 [Midazolam, midazolam]",AUC(0-inf),CYP3A [4],20.3 ng·h/mL
same,AUC(0-t),CYP3A [4],19.8 ng·h/mL
same,Cmax,CYP3A [4],7.2 ng/mL
same,half-life,CYP3A [4],3.34 h
same,Tmax,CYP3A [4],~0.5 h
same,AUC(0-inf),"CYP3A [4]; po, 2 mg",21.2 ng·h/mL
same,AUC(0-t),"CYP3A [4]; po, 2 mg",20.5 ng·h/mL
same,Cmax,"CYP3A [4]; po, 2 mg",8.03 ng/mL
same,half-life,"CYP3A [4]; po, 2 mg",3.87 h
same,Tmax,"CYP3A [4]; po, 2 mg",~0.5 h
same,Treatment‐emergent AEs,"[3]; midazolam 2 mg only, 12 healthy volunteers",No TEAEs were reported
"Cc1ncccc1NC(=O)c1ccc2c(c1)CC[C@@H]1C[C@@](O)(C(F)(F)F)CC[C@@]21Cc1ccccc1 [PF‐00251802, dagrocorat]",IC50,CYP2C8,480 nM
same,Induction of CYP3A4 enzyme activity,CYP3A4,not observed
same,Estimated Emax (Fold Induction),"CYP3A4 mRNA; Lot 1, expt 1",13 Fold Induction
same,Estimated Emax (Fold Induction),"CYP3A4 mRNA; Lot 1, expt 2",4.7 Fold Induction
same,Estimated Emax (Fold Induction),"CYP3A4 mRNA; Lot 2, expt 1",40 Fold Induction
same,Estimated Emax (Fold Induction),"CYP3A4 mRNA; Lot 2, expt 2",22 Fold Induction
same,Induction of CYP3A4 mRNA,"CYP3A4 mRNA; all lots tested, positive defined as ≥4‐fold induction based on mRNA",Induction of CYP3A4 mRNA was observed
same,Estimated total Cmax,"[2]; 25‐mg steady‐state administration of PF‐04171327, ref Miyoshi et al 11, Weatherley et al 22, unpublished data",approximately 300 ng/mL
same,Time to achieve apparent steady‐state concentrations,[2]; multiple‐dose study of PF‐04171327 in healthy volunteers,12 days
same,Cmax,"[2]; read-out: Estimated total Cmax, 25‐mg steady‐state administration of PF‐04171327, ref Miyoshi et al 11, Weatherley et al 22, unpublished data",~610 nM
same,IC50,CYP2C9,1800 nM
same,Ki,CYP2D6 [5],570 nM
same,kinact/KI,CYP2D6 [5]; dextromethorphan,367 M⁻¹ s⁻¹
same,Concentrations at which time‐dependent inhibition of CYP2D6 was shown,CYP2D6 [5]; dextromethorphan as probe substrate,≥ 600 nM
same,Concentrations at which time‐dependent inhibition of CYP3A was shown,CYP3A4/5; midazolam as marker substrate,≥ 80 nM
same,kinact/KI,"CYP3A4/5; midazolam, slope of kobs versus [I] curve",1200 M⁻¹ s⁻¹
same,Fraction unbound in microsomes,[6],approximately 0.22
same,IC50,CYP2D6 [7],570 nM
same,IC50,CYP2C19,> 30000 nM
same,IC50,CYP1A2 [8],> 30000 nM
same,Unbound Cmax,[9],approximately 2.1 ng/mL and ~4.2 nM
same,IC50,CYP3A [10]; probe felodipine (oxidation),1300 nM
same,IC50,CYP3A [10]; probe midazolam (1′-hydroxylation),4600 nM
same,IC50,CYP3A [10]; probe testosterone (6β-hydroxylation),1000 nM
same,IC50,[11],480 to 4600 nM
same,IC50,CYP2B6,> 30000 nM
same,Induction of CYP1A2 enzyme activity,CYP1A2 [12],No induction
